Measurements from ChEMBL document CHEMBL4251619, “A new family of densely functionalized fused-benzoquinones as potent human protein kinase CK2 inhibitors” (Eur J Med Chem, 2018).
Calls of active or inactive are those of the source. The rule behind the calls is not given here.

Experiments:
[1] = target: T1, Casein kinase II alpha/beta (Homo sapiens, UniProt P68400); test: Inhibition of human CK2-alpha/beta expressed in Escherichia coli BL21(DE3) using RRRDDDSDDD peptide as substrate after 15 mins by capillary electrophoresis method
MCF7 [2] = test: Cytotoxicity against human MCF7 cells assessed as inhibition of cell viability at 100 uM after 48 hrs by MTT assay relative to control; assay type: functional; settings: MCF7, 48 h
In short: (§1)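 MCF-7 cells grown in RPMI 1640 with GlutaMax and 10% FCS. Seeded at 1 x 10^5 cells/well and left overnight, then given fresh medium with inhibitor at 10 or 100 µM; 1% DMSO as control. After 48 h at 37 °C, 5% CO₂, MTT was added (0.5 mg/mL final) for 2 h. Formazan dissolved in DMSO and read at 570 nm against 630 nm reference. Triplicates, three independent experiments, mean ± SD.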

MCF7 [3] = test: Cytotoxicity against human MCF7 cells assessed as inhibition of cell viability at 10 uM after 48 hrs by MTT assay; assay type: functional, cell-based; in short: as §1
[4] = target: T1, Casein kinase II alpha/beta; test: ATP-competitive inhibition of human CK2-alpha/beta expressed in Escherichia coli BL21(DE3) using RRRDDDSDDD peptide as substrate after 15 mins in presence of varying levels of ATP by capillary electrophoresis method
Casein kinase 2 = Casein kinase 2 (Homo sapiens, UniProt P67870+P68400+P19784+Q8NEV1); test: Inhibition of CK2 (unknown origin); assay type: protein assay

| SMILES | IC50 [1] [nM] | Ki [4] [nM] | IC50 (Casein kinase 2) [nM] | inhibition at 100 µM (MCF7 [2]) [%] | inhibition (MCF7 [3]) |
| --- | --- | --- | --- | --- | --- |
| CCCCCCCCCCCC1=C(O)C(=O)C2=C(OC(N)=C(C#N)C2c2cccnc2)C1=O (stereo unspecified) | 1380 | – | – | – | – |
| CCCCCCCCCCCC1=C(O)C(=O)C2=C(OC(N)=C(C#N)C2c2ccc(C(=O)O)cc2)C1=O (stereo unspecified) | 1360 | – | – | – | – |
| CCCCCCCCCCCC1=C(O)C(=O)C2=C(OC(N)=C(C#N)C2c2ccccc2)C1=O (stereo unspecified) | 570 | 390 | – | 50 | inactive |
| CCCCCCCCCCCC1=C(O)C(=O)C2=C(OC(N)=C(C#N)C2c2cccc([N+](=O)[O-])c2)C1=O (stereo unspecified) | 890 | – | – | 65 | inactive |
| CCCCCCCCCCCC1=C(O)C(=O)C2=C(OC(N)=C(C#N)C2c2ccncc2)C1=O (stereo unspecified) | 1440 | – | – | – | – |

The remaining compounds from weak to strong by IC50 [1], led by results:

| IC50 [1] [nM] | Ki [4] [nM] | IC50 (Casein kinase 2) [nM] | SMILES | inhibition at 100 µM (MCF7 [2]) [%] | inhibition (MCF7 [3]) |
| --- | --- | --- | --- | --- | --- |
| 3710 | – | – | CCCCCCCCCCCC1=C(O)C(=O)C2=C(OC(N)=C(C#N)C2CCCCCC)C1=O (stereo unspecified) | – | – |
| 1990 | – | – | CCCCCCCCC1=C(O)C(=O)C2=C(OC(N)=C(C#N)C2c2ccc([N+](=O)[O-])cc2)C1=O (stereo unspecified) | – | – |
| 1940 | – | – | CCCCCCCCCCCC1=C(O)C(=O)C2=C(OC(N)=C(C#N)C2c2ccc3c(c2)OCO3)C1=O (stereo unspecified) | – | – |
| 996 | – | – | CCCCCCCCCCCC1=C(O)C(=O)C2=C(OC(N)=C(C#N)C2c2cccc(F)c2)C1=O (stereo unspecified) | 60 | inactive |
| 900 | – | < 1000 | CCCCCCCCCCCC1=C(O)C(=O)C2=C(OC(N)=C(C#N)C2c2ccc(Cl)cc2)C1=O (stereo unspecified) | – | inactive |
| 840 | – | – | CCCCCCCCCCCC1=C(O)C(=O)C2=C(OC(N)=C(C#N)C2c2ccc(OC)cc2)C1=O (stereo unspecified) | 55 | inactive |
| 720 | – | – | CCCCCCCCCCCC1=C(O)C(=O)C2=C(OC(N)=C(C#N)C2c2ccco2)C1=O (stereo unspecified) | – | – |
| 220 | – | – | CCCCCCCCCCCC1=C(O)C(=O)C2=C(OC(N)=C(C#N)C2c2ccc([N+](=O)[O-])cc2)C1=O (stereo unspecified) | 90 | inactive |
